Bioassay records: PubChem BioAssay, The Scripps Research Institute Molecular Screening Center
Only some compounds are listed: those with a hit (about 3% of all), similar ones and a draw of the others.
5HT1E antag = 5-HT1E (human) receptor antagonism; CHO 5-HT1E Ga15 NFAT-bla reporter, FRET, antagonist; inhibition, % at 6 µM; 65,000 compounds, 0.99% hits;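 active means inhibition above a set limit, the mean inhibition across every tested compound plus 3 SD, cut at about 29% in these data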;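 further: signal is the 460 over 535 nm emission ratio of beta-lactamase substrate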
S1P3 agonist = S1P3 (human) receptor agonism. activation, % at 4.5 µM. 60,000 compounds, 0.1% hits. S1P3 NFAT-BLA reporter cells, FRET ratio; relative to 1 µM S1P, basal subtracted. Q99500;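 active means activation above the screen-wide mean plus 3 SD, cut at about 4.5% in these data, passing the limit was not always enough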
Target sequence (Q99500 whole entry, looked up): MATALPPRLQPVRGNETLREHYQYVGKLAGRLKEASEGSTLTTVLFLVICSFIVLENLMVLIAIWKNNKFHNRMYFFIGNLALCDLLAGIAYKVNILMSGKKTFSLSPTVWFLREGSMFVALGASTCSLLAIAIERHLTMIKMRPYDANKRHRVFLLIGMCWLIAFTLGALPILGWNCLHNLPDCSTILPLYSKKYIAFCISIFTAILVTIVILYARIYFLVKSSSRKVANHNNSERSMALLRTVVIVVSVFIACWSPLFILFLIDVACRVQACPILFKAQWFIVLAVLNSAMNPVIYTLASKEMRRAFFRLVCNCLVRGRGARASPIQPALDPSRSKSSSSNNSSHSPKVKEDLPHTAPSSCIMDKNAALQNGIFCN
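Benchmarks: high control 1 µM S1P / System: stable CHO line with human S1P3, Gα16, NFAT-BLA reporter / Dosing: single compound concentration, 4.5 µM final / Timing: 4 h compound at 37 °C, 2 h substrate at RT / Measured by: FRET β-lactamase substrate fluorescence, excitation 405 nm, 460/535 nm emission ratio, background-subtracted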
S1P1 ag-PAM = activates or potentiates agonism at human S1P1 receptor; S1P1 CRE-bla cells, forskolin, beta-lactamase FRET, potentiator mode; S1P1 agonist co-added at EC20, 2 nM; 100% = saturating reference agonist, 0% = basal; 56,000 compounds, 0.57% hits; activation, % at 9.5 µM; P21453; AID 449;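 active means activation above a cutoff set at the mean activation of all tested compounds plus 3 SD, cut at about 54% in these data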;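 further: forskolin at 4 µM as EC80 and the EC20 agonist is SEW2871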
5-HT1A blocker = 5-HT1a (human) receptor antagonism | AID 612 | inhibition, % at 10 µM | CHO 5-HT1a Ga15 NFAT-bla reporter, antagonist mode | 62,000 compounds, 0.68% hits;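 active means inhibition above the mean of all tested compounds plus 3 SD, cut at about 43% in these data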;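 further: receptor stimulated by 5-CT agonist at 100 nM near EC80; beta-lactamase reporter measured by ratiometric fluorescence of a cleavable substrate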
5HT1a ag = agonists of human 5-HT1a serotonin receptor; P08908; CHO 5-HT1a Ga15 NFAT-bla reporter, FRET ratio; 0% basal, 100% maximal reference agonist; activation, % at 10 µM; 65,000 compounds, 0.56% hits;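 active means activation above the screen-wide mean activation plus 3 SD, cut at about 19% in these data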
5HT1E ag = activates the human 5-HT1E serotonin receptor; CHO 5-HT1E Ga15 NFAT-bla reporter, FRET; 0% DMSO wells, 100% control agonist wells; P28566; activation, % at 6 µM; AID 574; 65,000 compounds, 0.69% hits;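 active means activation above a set limit, the screen-wide mean activation plus 3 SD, cut at about 8.5% in these data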
Large screens that a line does not name were inactive.

Cc1cccc(NC(=O)Nc2ccc(C#N)cc2)n1	5HT1E antag 32, 5-HT1A blocker 83
CC(=O)N1CCc2cc(S(=O)(=O)NCCCN3CCN(Cc4ccccc4)CC3)ccc21	5HT1E ag 35 (no result: S1P3 agonist, S1P1 ag-PAM)
C(=C\c1ccccc1)/CSc1nnc(-c2ccccn2)n1Cc1ccco1	5-HT1A blocker 52.0
CCn1c2ccccc2c2nnc(SCc3ccccc3)nc21	5HT1E antag 33
CC(C)(C)Nc1nc(SCc2ccccc2)nc(N2CCOCC2)n1	none
CCOC(=O)CSc1nc2c(sc(=S)n2Cc2ccco2)c(=O)n1-c1ccccc1	5-HT1A blocker 55.1 (no result: S1P3 agonist, S1P1 ag-PAM)
CCOc1cc(S(=O)(=O)NC2CCCC2)ccc1Cl	5HT1E ag 15.1 (no result: S1P1 ag-PAM)
COC(=O)c1ccc(-n2nnnc2SCC(=O)Nc2cc(OC)ccc2OC)cc1	none
C=CCc1ccccc1OCC(O)CNC (configuration not stated)	5HT1E ag 9.4
O=C(Oc1ccc(-c2cnc3ccccc3n2)cc1)c1ccco1	none
COC(=O)CC(=O)Cc1nc(N)nc(Nc2ccc(C)c(C)c2)n1	5HT1E ag 52.4 (no result: 5-HT1A blocker)
COc1ccccc1N1CCN(C(c2ccc(C)cc2)c2nnnn2C(C)C)CC1 (configuration not stated)	none
COc1cc2c(cc1OC)/C(=C/C(=O)N1CCOCC1)NC(C)(C)C2	5HT1E antag 30
CC(CN1CCCCC1)OC(=O)c1cc2ccccc2o1 (configuration not stated)	5HT1a ag 45.7
CC(C(=O)NCC1CCCO1)n1cccc1C(=O)c1ccccc1 (configuration not stated)	none
Cn1c(=O)c2c(nc(N3CCCCCC3)n2CC(=O)c2ccccc2)n(C)c1=O	none
CCOC(=O)c1cccc(NC(=O)C2CCCN2S(=O)(=O)c2cccc3cccnc23)c1 (configuration not stated)	none
CCOc1ccc2[nH]c(=O)c(CN(CCc3ccccc3)C(=O)c3cnccn3)cc2c1	none
CCC(Oc1ccccc1)C(=O)N1CCC(C(N)=O)CC1 (configuration not stated)	5HT1a ag 20.1 (no result: S1P1 ag-PAM)
NS(=O)(=O)c1cc2c(cc1Cl)NC(C1C[C@H]3C=C[C@@H]1C3)NS2(=O)=O (some centres not stated)	none (no result: 5-HT1A blocker)
O=C(CSc1nnc(-c2ccc(O)cc2)o1)N1CCOCC1	none
CCc1nc(SCCO)c2oc3ccccc3c2n1	5HT1E antag 32.6
Cc1ccc(-c2noc(CCC(=O)NCCc3ccccc3Cl)n2)cc1	5HT1E ag 21.0
CCc1nn(C(C)C(=O)NCCN2CCN(c3cccc(C)c3C)CC2)c(=O)c2cc3occc3n12 (configuration not stated)	5HT1E ag 62.1
CCN(CC)CCNc1nc2c(c(=O)[nH]c(=O)n2C)n1CCOc1ccccc1	none (no result: 5-HT1A blocker)
CC(=O)c1c(C)[nH]c(C(=O)OCCCCN2C(=O)c3ccccc3C2=O)c1C	S1P1 ag-PAM 97
CCN1C(=O)c2ccccc2S(=O)c2ccc(C(=O)NCCCN3CCCC3=O)cc21 (configuration not stated)	5HT1E antag 30.0
CCN(CC)c1ccc2c(c1)OC(N)=C(C#N)C2c1cccnc1 (configuration not stated)	5HT1E antag 77
COc1ccc(-c2nc(CSCC(=O)N3CCN(C(=O)c4ccco4)CC3)c(C)o2)cc1OC	none
Cc1cc(C)n(C(=O)c2ccc(C)c(S(=O)(=O)N3CCCC3)c2)n1	none
CCNc1nc2c(c(=O)n(C)c(=O)n2C)n1Cc1ccc(Cl)cc1	S1P1 ag-PAM 61.4
COc1ccc(-n2nnnc2-c2cccc(OC)c2)cc1	5HT1E antag 35
COC(=O)C1=CN(C(C)C)C=C(C(=O)OC)C1c1cccc(OC)c1	5HT1a ag 22.9
COc1ccc(S(=O)(=O)n2nc(OC(=O)c3ccccc3Br)cc2N)cc1	none
Cn1c(NC(=O)c2ccccc2NC(=O)C(C)(C)C)nc2ccccc21	none
COc1cc(OC)cc(C(=O)N2c3ccc(F)cc3CCC2C)c1 (configuration not stated)	5HT1E ag 26
CSc1nc2ccccc2n1CC(=O)Nc1ccccc1	none
Cc1nnc(Oc2ccccc2F)c2ccccc12	none
Nc1ccc(N2CCOCC2)c(Cl)c1	S1P1 ag-PAM 93
Cc1ccc(OCc2nc(-c3ccccc3)no2)c(C)c1	S1P1 ag-PAM 77.8
CC1(C)OC(=O)C2(Cc3ccccc3N3CCCCC32)C(=O)O1 (configuration not stated)	none
NC(=O)c1oc2ccc(Cl)cc2c1N	none
CC(=O)c1sc(NC(=O)CN2C(=O)CCC2=O)nc1C	none
CSc1nc2c(c(=O)[nH]1)C(c1ccncc1)C(C(=O)OC(C)C)=C(C)N2 (configuration not stated)	none (no result: S1P3 agonist, S1P1 ag-PAM)
COCCn1c(SCC(=O)c2[nH]c(C)c(C(C)=O)c2C)nc2ccccc21	none
COc1nc(OC)nc(N2CCC(NC(=O)C(Cc3ccc(C(C)C)cc3)NC(C)=O)CC2)n1 (configuration not stated)	none
O=C(NCc1ccco1)Nc1ccc(Br)cc1	none
Nc1nc2c3ccccc3nc(Cc3ccccc3)n2n1	none
Cc1c(NC(=O)CCN2C(=O)c3ccccc3C2=O)c(=O)n(-c2ccccc2)n1C	none
O=S(=O)(Nc1cccc2cccnc12)c1ccc(S(=O)(=O)N2CCCC2)cc1	5HT1E antag 32
CCOC(=O)c1cc2c(ccn2C)n1CC(=O)N1CCN(c2ccccc2)CC1	none
CC(C)c1nc(N2CCOCC2)c(C#N)c2c1CCCC2	none (no result: S1P1 ag-PAM)
Cc1sc2nc(C3CC3)nc(N3CCN(S(=O)(=O)c4ccc(F)cc4)CC3)c2c1C	none
Cc1ccccc1CS(=O)(=O)c1nnc([C@H](CC(C)C)NC(=O)OC(C)(C)C)o1	5HT1E antag 36
CCC(CC)c1nc2cc(OC)c(OC)cc2c(=O)o1	5HT1E ag 35.0 (no result: 5-HT1A blocker)
CCN(CC)S(=O)(=O)c1cc(C(=O)n2cccn2)c(Cl)cc1Cl	none
CCOc1ccc(N(CC(=O)Nc2ccccc2C)S(=O)(=O)c2c(C)noc2C)cc1	5HT1E antag 46
CC(C)Oc1ccccc1C1CC(=O)Nc2cc3c(cc21)OCCO3 (configuration not stated)	5HT1E antag 63, 5-HT1A blocker 50
Cc1ccc(CC2CC(=O)N(c3ccc(Cl)cn3)C2=O)cc1 (configuration not stated)	none
Cc1cc(NC(=O)C2CCCC2)nc2c1c(=O)oc1ccccc12	none (no result: S1P3 agonist, S1P1 ag-PAM)
